Source: paper PMC9851027 (ACS Omega, 2023)
Peptide text beside a SMILES is read from it. * marks the point of attachment. Propionyl = CCC(=O)*

Key:
human NMUR2 [1] = biological target: T1, human NMUR2 (Homo sapiens, UniProt Q9GZQ4); test: Functional in vitro FLIPR calcium mobilization assay; assay type: cell-based; conditions: SD
In short: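 Recombinant Chem-1 cells overexpressing full-length human NMUR2, grown in DMEM/10% FBS with selection, seeded at 5×10^5 cells/mL 16 h before assay. Loaded with Calcium 6 dye plus 2 mM probenecid for 60 min at 37 °C. Fractions given as 12-point 1:3 dilutions in HBSS/20 mM Hepes/0.1% BSA, final 1.1 μM–[…]. Read by FLIPR at 0.5 Hz as peak minus baseline fluorescence; Hill fit, mean ± standard deviation of two experiments.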

human NMUR2 [2] = biological target: T1, human NMUR2; test: Competitive radioligand binding assay with [^125I]NMU-8

T1 sequence (Q9GZQ4 whole entry): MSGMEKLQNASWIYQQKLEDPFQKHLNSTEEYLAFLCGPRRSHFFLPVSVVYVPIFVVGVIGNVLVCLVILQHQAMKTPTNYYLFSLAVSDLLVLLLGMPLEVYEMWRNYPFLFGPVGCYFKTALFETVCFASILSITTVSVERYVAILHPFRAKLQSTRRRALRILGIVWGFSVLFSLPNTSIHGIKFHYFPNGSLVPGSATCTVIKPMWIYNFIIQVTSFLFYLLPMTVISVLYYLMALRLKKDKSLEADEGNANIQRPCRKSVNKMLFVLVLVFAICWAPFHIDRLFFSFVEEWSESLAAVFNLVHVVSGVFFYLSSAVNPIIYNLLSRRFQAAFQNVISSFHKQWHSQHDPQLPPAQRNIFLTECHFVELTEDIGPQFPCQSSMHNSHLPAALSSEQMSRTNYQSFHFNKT

SMILES: CCC(=O)N[C@H](C(=O)N[C@@H](CC(C)C)C(=O)N[C@@H](CCC(N)=O)C(=O)N[C@@H](CCCNC(=N)N)C(=O)NCC(=O)N[C@@H](CO)C(=O)NCC(=O)N[C@H](C(=O)N[C@@H](C)C(=O)N[C@@H](C)C(=O)N[C@H](C(=O)N[C@@H](CC(=O)O)C(=O)N[C@@H](Cc1ccccc1)C(=O)N[C@H](C(=O)N[C@@H](CCCCN)C(=O)N[C@@H](CCCCN)C(=O)N[C@@H](CC(=O)O)C(=O)N[C@@H](Cc1c[nH]cn1)C(=O)N[C@H](C(=O)N[C@@H](C)C(=O)N[C@H](C(=O)N[C@@H](Cc1c[nH]c2ccccc12)C(=O)NCC(=O)N[C@@H](CCCNC(=N)N)C(=O)N1CCC[C@H]1C(=O)N[C@@H](Cc1ccccc1)C(=O)N[C@@H](Cc1ccccc1)C(=O)N[C@@H](CC(C)C)C(=O)N[C@@H](Cc1ccccc1)C(=O)N[C@@H](CCCNC(=N)N)C(=O)N1CCC[C@H]1C(=O)N[C@@H](CCCNC(=N)N)C(=O)N[C@@H](CC(N)=O)C(N)=O)[C@@H](C)O)[C@@H](C)O)[C@@H](C)O)C(C)C)[C@@H](C)O)[C@@H](C)CC [fraction c] (Propionyl-ILQRGSGTAAVDFTKKDHTATWGRPFFLFRPRN-NH2)
- EC50 (human NMUR2 [1]): 1.02 nM
- IC50 (human NMUR2 [2]): 2.19 nM
